Data on six compounds can be found in ChEMBL document CHEMBL1212724, “Rapid selection of cyclic peptides that reduce alpha-synuclein toxicity in yeast and animal models” (Nat Chem Biol, 2009).

Assay [1] concerns the target Alpha-synuclein (Homo sapiens) (UniProt P37840). Description: Inhibition of alpha-synuclein-mediated toxicity in yeast transfected with human alpha-synuclein by spotting assay. The gist of the method: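 Haploid W303 IntTox strain carrying integrated GAL1-driven human α-syn-YFP, transformed with CP plasmids by lithium acetate heat shock. At least three independent transformants tested. Cells serially diluted and plated on galactose medium to induce α-syn, then growth scored.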

Assay [2] has the same target. Put plainly: Inhibition of alpha-synuclein-mediated dopaminergic neurodegeneration in Caenorhabditis elegans transfected with human alpha-synuclein. The gist of the method:
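Age-synchronized transgenic worms expressing α-syn and GFP from the Pdat-1 promoter in DA neurons, with extrachromosomal mCP arrays; three independent lines per strain. Six anterior DA neurons (4 CEP, 2 ADE) scored at day 7 on 2% agarose pads with 2 mM levamisole, by epifluorescence. An animal with any dendrite, axon or cell body loss counted as degenerating. 30 worms per trial, three trials per line.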

Assay [3] addresses Huntingtin (Homo sapiens) (UniProt P42858). Description: Inhibition of huntingtin-mediated toxicity in yeast transfected with human huntingtin by spotting assay.
In assay [4] the target is Alpha-synuclein (Homo sapiens) (UniProt P37840). Description: Inhibition of human alpha-synuclein-mediated accumulation of stalled vesicle pools in yeast transfected with human alpha-synuclein after 8 to 12 hrs by electron microscopy.
A further assay has as its system Saccharomyces cerevisiae. Put plainly: Effect on lacZ expression in yeast after 36 to 48 hrs by Gal1 reporter gene assay. It is filed as functional, organism-based. The gist of the method: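 GAL1::LacZ yeast (freshly integrated) grown on galactose plates; single colonies picked at 36–48 h, washed, normalized to OD600 0.4–0.8. CPRG substrate buffer (100 mM HEPES pH 7.25, 150 mM NaCl, 0.5% SDS, 0.75 mg/mL CPRG) added, shaken 30–120 min at room temperature. Absorbance read at 578 nm and corrected for yeast optical density.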

The structures appear in SMILES notation. The source made the active and inactive calls. The calls are words filed in the database; no cut-off is given here. Bridge positions count the residues as written; N and C are the ends. Peptide text beside a SMILES is read from it.

Chain of Huntingtin (Homo sapiens) (P42858 whole entry): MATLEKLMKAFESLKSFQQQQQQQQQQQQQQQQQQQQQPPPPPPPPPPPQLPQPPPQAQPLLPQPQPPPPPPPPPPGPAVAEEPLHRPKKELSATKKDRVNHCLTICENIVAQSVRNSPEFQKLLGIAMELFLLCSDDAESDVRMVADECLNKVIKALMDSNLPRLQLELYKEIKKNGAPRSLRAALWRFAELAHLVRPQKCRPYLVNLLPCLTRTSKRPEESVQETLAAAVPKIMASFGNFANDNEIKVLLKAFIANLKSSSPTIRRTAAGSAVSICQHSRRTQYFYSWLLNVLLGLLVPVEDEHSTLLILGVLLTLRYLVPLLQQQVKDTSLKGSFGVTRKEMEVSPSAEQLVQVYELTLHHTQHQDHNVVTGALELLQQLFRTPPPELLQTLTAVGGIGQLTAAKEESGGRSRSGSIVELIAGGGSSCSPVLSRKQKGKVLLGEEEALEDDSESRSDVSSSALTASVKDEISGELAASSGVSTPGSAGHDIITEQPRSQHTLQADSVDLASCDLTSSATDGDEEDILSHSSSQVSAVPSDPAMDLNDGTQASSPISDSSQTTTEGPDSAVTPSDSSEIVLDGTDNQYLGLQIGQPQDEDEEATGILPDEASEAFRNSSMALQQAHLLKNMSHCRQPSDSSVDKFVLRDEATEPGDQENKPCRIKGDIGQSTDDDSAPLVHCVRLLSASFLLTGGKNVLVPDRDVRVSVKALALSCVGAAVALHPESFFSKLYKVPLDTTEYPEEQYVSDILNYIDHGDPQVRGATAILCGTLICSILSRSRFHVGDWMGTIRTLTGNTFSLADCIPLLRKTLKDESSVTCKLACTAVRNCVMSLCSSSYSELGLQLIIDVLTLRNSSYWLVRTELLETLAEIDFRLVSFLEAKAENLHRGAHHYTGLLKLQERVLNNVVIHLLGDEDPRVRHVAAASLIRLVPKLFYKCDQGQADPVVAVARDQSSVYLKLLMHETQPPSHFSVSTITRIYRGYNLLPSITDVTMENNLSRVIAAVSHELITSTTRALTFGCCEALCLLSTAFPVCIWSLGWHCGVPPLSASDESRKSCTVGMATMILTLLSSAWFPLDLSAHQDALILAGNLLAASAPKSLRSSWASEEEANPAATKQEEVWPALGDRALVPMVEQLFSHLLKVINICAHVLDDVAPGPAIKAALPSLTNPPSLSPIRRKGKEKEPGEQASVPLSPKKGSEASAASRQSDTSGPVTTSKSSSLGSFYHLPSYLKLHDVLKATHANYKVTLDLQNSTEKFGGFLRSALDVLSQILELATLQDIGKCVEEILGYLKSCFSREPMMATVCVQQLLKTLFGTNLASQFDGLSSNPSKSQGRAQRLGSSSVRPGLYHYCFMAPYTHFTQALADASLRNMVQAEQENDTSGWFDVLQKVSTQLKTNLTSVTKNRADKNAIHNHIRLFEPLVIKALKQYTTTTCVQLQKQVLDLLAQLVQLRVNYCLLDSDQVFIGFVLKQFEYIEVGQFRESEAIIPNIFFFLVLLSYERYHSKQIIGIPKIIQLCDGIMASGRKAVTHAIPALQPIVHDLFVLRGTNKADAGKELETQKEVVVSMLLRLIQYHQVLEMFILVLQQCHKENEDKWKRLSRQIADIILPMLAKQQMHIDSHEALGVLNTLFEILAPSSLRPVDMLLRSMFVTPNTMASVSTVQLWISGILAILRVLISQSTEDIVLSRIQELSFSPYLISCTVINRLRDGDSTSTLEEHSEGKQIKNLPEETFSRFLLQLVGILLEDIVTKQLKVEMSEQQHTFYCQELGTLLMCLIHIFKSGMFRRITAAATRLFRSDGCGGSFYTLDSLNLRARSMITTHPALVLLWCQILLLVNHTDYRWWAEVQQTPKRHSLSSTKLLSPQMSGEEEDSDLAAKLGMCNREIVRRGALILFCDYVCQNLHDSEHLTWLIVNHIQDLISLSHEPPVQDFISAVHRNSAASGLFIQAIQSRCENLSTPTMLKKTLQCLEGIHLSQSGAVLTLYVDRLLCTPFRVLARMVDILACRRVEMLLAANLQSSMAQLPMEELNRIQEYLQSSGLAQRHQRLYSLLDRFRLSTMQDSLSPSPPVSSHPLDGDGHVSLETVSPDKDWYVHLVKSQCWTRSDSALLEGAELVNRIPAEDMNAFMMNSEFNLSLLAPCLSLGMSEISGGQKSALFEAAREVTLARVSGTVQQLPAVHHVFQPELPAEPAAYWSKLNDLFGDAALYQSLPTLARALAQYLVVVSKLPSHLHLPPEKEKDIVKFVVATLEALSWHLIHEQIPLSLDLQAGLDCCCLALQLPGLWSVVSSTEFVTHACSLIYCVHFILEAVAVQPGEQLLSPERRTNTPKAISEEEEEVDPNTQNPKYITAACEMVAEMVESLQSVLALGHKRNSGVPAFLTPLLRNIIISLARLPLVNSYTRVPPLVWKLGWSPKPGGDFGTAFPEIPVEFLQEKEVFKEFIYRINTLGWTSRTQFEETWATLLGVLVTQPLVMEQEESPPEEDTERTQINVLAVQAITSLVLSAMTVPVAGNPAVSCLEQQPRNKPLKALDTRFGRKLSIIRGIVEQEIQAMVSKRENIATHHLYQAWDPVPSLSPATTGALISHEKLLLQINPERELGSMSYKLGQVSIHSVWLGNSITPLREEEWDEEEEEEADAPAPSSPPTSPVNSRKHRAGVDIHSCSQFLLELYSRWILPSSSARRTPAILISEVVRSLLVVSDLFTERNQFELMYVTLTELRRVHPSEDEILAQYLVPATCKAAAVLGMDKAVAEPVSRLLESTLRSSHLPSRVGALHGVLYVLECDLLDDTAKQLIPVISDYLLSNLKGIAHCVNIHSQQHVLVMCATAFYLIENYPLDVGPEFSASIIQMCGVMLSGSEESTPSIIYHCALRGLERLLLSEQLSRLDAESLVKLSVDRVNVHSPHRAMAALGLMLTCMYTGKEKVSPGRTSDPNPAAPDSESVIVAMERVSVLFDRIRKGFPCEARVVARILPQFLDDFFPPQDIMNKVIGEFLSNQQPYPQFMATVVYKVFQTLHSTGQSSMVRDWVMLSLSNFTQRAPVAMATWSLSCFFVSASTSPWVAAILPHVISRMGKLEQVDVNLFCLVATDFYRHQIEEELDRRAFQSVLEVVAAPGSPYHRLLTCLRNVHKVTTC

As to `CC(C)[C@H](NC(=O)[C@H](CCCNC(=N)N)NC(=O)CNC(=O)[C@H](CO)NC(=O)[C@@H]1CSSC[C@H](N)C(=O)N2CCC[C@H]2C(=O)N[C@@H](Cc2c[nH]c3ccccc23)C(=O)N1)C(=O)O` (H-CPWCSGRV-OH; disulfide 1-4), the inhibition entry in assay [1] is “Active”.
As to `CC(C)[C@H](NC(=O)[C@H](CCCNC(=N)N)NC(=O)[C@H](C)NC(=O)[C@H](CO)NC(=O)[C@@H]1CSSC[C@H](N)C(=O)N2CCC[C@H]2C(=O)N[C@@H](Cc2c[nH]c3ccccc23)C(=O)N1)C(=O)O` (H-CPWCSARV-OH; disulfide 1-4), the inhibition result in assay [1] is “Active”.
Take `CC(C)C[C@H](NC(=O)[C@H](C)NC(=O)[C@H](C)N)C(=O)N[C@@H](CS)C(=O)N[C@@H](CC(=O)O)C(=O)N1CCC[C@H]1C(=O)N[C@@H](Cc1c[nH]c2ccccc12)C(=O)N[C@@H](Cc1c[nH]c2ccccc12)C(=O)O` (H-AALCDPWW-OH): in assay [2], the inhibition result was “inactive”.
Turning to `CC(C)C[C@@H]1NC(=O)[C@H](C)NC(=O)[C@@H](N)CSSC[C@@H](C(=O)N[C@@H](CC(=O)O)C(=O)N2CCC[C@H]2C(=O)N[C@@H](Cc2c[nH]c3ccccc23)C(=O)N[C@@H](Cc2c[nH]c3ccccc23)C(=O)O)NC1=O` (H-CALCDPWW-OH; disulfide 1-4), the result (in assay [3]; in assay [4]; in the assay with Saccharomyces cerevisiae) was inactive. Further, in assay [2], the percent of animals without neurodegeneration is 24%. For the same compound, the inhibition entry in assay [1] is “Active”.
`CC(C)[C@H](NC(=O)[C@H](CCCNC(=N)N)NC(=O)[C@@H](NC(=O)[C@H](CO)NC(=O)[C@H](CS)NC(=O)[C@H](Cc1c[nH]c2ccccc12)NC(=O)[C@@H]1CCCN1C(=O)[C@H](C)N)[C@@H](C)O)C(=O)O` (H-APWCSTRV-OH): the inhibition result in assay [2] is “inactive”.
With `CC(C)[C@H](NC(=O)[C@H](CCCNC(=N)N)NC(=O)[C@@H](NC(=O)[C@H](CO)NC(=O)[C@@H]1CSSC[C@H](N)C(=O)N2CCC[C@H]2C(=O)N[C@@H](Cc2c[nH]c3ccccc23)C(=O)N1)[C@@H](C)O)C(=O)O` (H-CPWCSTRV-OH; disulfide 1-4), the result (in assay [3]; in assay [4]; in the assay on Saccharomyces cerevisiae) was inactive. For the same compound, the percent of animals without neurodegeneration in assay [2] was 26%. In assay [1], the inhibition result is “Active”.
